From ChEMBL document CHEMBL1126590, “32-Methyl-32-oxylanosterols: dual-action inhibitors of cholesterol biosynthesis” (J Med Chem, 1993)

B1: Lanosterol 14-alpha demethylase (Rattus norvegicus) (protein)
chain: MVLLGLLQSGGSVLGQAMEQVTGGNLLSTLLIACAFTLSLVYLFRLAVGHMVQLPAGAKSPPYIYSPIPFLGHAIAFGKSPIEFLENAYEKYGPVFSFTMVGKTFTYLLGSDAAALLFNSKNEDLNAEEVYGRLTTPVFGKGVAYDVPNAVFLEQKKILKSGLNIAHFKQYVSIIEKEAKEYFKSWGESGERNVFEALSELIILTASHCLHGKEIRSQLNEKVAQLYADLDGGFSHAAWLLPGWLPLPSFRRRDRAHREIKNIFYKAIQKRRLSKEPAEDILQTLLDSTYKDGRPLTDDEIAGMLIGLLLAGQHTSSTTSAWMGFFLARDKPLQDKCYLEQKTVCGEDLPPLTYEQLKDLNLLDRCIKETLRLRPPIMTMMRMAKTPQTVAGYTIPPGHQVCVSPTVNQRLKDSWVERLDFNPDRYLQDNPASGEKFAYVPFGAGRHRCIGENFAYVQIKTIWSTMLRLYEFDLINGYFPSVNYTTMIHTPENPVIRYKRRSK

Experiments:
[1] = biological target: T1, 3-hydroxy-3-methylglutaryl-coenzyme A reductase (Homo sapiens, UniProt P04035); assay: Inhibition of HMG-coA Reductase enzyme in chinese hamster ovary cells; type: cell-based, Cricetulus griseus, CHO
T1 sequence (P04035 whole entry): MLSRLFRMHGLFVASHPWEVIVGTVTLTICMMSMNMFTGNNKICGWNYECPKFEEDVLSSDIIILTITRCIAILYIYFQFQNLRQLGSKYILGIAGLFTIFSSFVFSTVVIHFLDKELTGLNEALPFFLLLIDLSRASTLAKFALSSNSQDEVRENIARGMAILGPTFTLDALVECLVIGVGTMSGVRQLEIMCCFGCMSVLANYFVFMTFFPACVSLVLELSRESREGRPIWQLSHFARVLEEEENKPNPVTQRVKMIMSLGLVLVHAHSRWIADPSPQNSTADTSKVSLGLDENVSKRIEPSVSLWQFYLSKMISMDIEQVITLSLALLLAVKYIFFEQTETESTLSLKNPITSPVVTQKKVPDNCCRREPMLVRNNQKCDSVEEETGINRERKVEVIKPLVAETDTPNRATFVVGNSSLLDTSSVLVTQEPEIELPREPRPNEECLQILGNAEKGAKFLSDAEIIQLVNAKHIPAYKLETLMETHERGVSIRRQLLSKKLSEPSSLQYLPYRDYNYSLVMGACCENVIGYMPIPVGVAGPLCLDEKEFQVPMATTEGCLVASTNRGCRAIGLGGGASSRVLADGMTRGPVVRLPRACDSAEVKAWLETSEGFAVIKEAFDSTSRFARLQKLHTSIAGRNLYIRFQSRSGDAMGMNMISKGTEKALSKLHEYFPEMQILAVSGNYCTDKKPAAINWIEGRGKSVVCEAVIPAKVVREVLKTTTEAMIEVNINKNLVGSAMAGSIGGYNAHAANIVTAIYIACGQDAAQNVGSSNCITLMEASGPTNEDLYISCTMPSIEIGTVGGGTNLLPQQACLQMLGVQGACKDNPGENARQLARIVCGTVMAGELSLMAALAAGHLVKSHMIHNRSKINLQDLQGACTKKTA
In short: (§1)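 Cells grown in McCoy's 5a medium with 1% delipidated FBS under 5% CO2 and treated 4 h with compound given as a BSA suspension from an ethanol stock (final BSA 0.5 mg/mL, ethanol ≤0.5%). Cells permeabilized with 30 μg/mL digitonin in CSK buffer pH 6.8, then preincubated 20 min at 37 °C. Conversion of [14C]HMG-CoA to mevalonolactone measured with [3H]mevalonolactone internal standard and TLC separation. Value is the concentration reducing activity to 50% of control.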

[2] = biological target: T2, Lanosterol 14-alpha demethylase (Rattus norvegicus, UniProt Q64654); assay: (§2) Inhibition rat liver microsome cytochrome P450DM; type: microsomes
T2 sequence (Q64654 whole entry): B1 chain
In short: (§3)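 Buffer: phosphate pH 7.4 with glutathione, EDTA, 20% glycerol, NAD(P)H cofactors, isocitrate/isocitrate dehydrogenase, MgCl2, AY-9944, NaCN. Diene product quantified by UV-HPLC. IC50 taken from linear plots of reciprocal turnover vs inhibitor concentration.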

[3] = biological target: Lanosterol 14-alpha demethylase (Cricetulus griseus); assay: Inhibition of cytochrome P450DM in intact CHO cells
[4] = biological target: T1, 3-hydroxy-3-methylglutaryl-coenzyme A reductase; assay: Inhibition of HMG-coA Reductase enzyme in AR45 cells; type: cell-based; in short: as §1
[5] = substrate: [H][C@]1([C@]([H])(C)CCCC(C)C)CC[C@@]2(C)C3=C(CC[C@]12C)[C@@]1(C)CC[C@H](O)C(C)(C)C1CC3; assay: as §2; type: microsomes; in short: as §3

Molecule	IC50 [1] [nM]	IC50 [2] [nM]	IC50 [3] [nM]	IC50 ([4]; ar45) [nM]	IC50 [4] [nM]	Km [5] [µM]
CC(C)CCC[C@@H](C)[C@H]1CC[C@@]2(C(C)O)C3=CCC4C(C)(C)[C@@H](O)CC[C@]4(C)C3CC[C@]12C (stereo in doubt; 17a)	3000	330	300	> 20000		
CC(C)CCC[C@@H](C)[C@H]1CC[C@@]2(C(C)O)C3=CCC4C(C)(C)[C@@H](O)CC[C@]4(C)C3CC[C@]12C (stereo in doubt; 17b)	1500	1600	300		> 20000	
CC(=O)[C@@]12CC[C@H]([C@H](C)CCCC(C)C)[C@@]1(C)CCC1C2=CCC2C(C)(C)[C@@H](O)CC[C@]12C (stereo partly drawn)	1000	9100	2700		> 20000	
B1						33
